Test results: publication PMC3858174 (Bioorganic & medicinal chemistry, 2013)
Blank lines part the entries; values can stand above or below the compound they belong to.

Assays:
[1] = biological target: Dopamine2 (Homo sapiens, UniProt P14416); experiment: NIMH-PDSP binding assay, Dopamine2
[2] = biological target: BZP Rat Brain Site; experiment: NIMH-PDSP binding assay, BZP Rat Brain Site; settings: read-out: Ki BZP Rat Brain Site
[3] = biological target: Dopamine3 (Homo sapiens, UniProt P35462); experiment: NIMH-PDSP binding assay, Dopamine3
Dopamine3, sequence (P35462 whole entry): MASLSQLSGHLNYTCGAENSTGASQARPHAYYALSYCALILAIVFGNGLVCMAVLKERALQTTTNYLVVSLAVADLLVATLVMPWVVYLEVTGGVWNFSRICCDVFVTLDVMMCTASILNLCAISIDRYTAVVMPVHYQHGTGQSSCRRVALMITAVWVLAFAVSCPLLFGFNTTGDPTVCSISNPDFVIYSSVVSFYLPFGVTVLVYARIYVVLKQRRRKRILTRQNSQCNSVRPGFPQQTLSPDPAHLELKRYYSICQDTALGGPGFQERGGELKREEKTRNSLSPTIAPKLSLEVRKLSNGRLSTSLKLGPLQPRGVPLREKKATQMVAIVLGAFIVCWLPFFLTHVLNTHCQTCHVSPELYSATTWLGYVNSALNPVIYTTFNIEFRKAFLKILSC

[4] = biological target: T1, Adrenergic α1A (Homo sapiens, UniProt P35348); experiment: NIMH-PDSP binding assay, Adrenergic α1A
T1 sequence (P35348 1-466): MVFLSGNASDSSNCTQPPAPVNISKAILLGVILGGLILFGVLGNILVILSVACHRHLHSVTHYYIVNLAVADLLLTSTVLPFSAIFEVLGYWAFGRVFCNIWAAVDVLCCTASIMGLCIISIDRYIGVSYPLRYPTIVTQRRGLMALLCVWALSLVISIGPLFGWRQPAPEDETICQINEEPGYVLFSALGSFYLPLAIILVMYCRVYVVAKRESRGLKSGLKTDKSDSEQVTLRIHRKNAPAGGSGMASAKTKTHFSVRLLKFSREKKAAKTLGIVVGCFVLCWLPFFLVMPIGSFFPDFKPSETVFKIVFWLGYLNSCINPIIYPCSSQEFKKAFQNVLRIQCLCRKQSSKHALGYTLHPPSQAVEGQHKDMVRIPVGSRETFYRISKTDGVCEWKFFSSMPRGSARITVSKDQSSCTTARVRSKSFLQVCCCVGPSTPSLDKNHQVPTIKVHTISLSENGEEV

[5] = biological target: 5HT7 (Homo sapiens, UniProt P34969); experiment: NIMH-PDSP binding assay, 5HT7
5HT7, sequence (P34969 whole entry, species assumed): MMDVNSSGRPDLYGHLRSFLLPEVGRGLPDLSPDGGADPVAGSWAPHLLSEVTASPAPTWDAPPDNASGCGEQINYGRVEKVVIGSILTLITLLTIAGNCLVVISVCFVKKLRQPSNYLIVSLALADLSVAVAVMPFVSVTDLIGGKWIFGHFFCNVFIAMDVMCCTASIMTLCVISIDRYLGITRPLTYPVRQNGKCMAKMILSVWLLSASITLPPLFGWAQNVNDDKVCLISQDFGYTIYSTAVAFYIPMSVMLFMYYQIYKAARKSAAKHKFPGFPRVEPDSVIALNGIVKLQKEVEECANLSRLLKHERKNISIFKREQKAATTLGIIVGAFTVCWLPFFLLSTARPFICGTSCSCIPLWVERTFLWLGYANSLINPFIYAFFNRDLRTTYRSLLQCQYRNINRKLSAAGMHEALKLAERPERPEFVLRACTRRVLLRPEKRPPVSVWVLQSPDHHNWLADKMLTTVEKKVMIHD

[6] = tested on: 5-HT1AR; settings: 5-HT1AR-rich regions such as hippocampus, amygdala, cortex and cingulate regions; cited from earlier work
[7] = tested on: 5-HT1AR; experiment: PET imaging in anesthetized baboon; assay type: in vivo, baboon (Papio anubis)
How it was run: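 Two fasted male baboons: ketamine 10 mg/kg im, then 1.5–2.0% isoflurane via endotracheal tube, core temperature held at 37 °C. Saline iv line and arterial line placed. 10 min transmission scan, then 111 ± 18 MBq radiotracer as iv bolus. 3-D emission data collected for 180 min. MRI-coregistered regions of interest, left and right averaged.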

[8] = Stability of formulation; assay type: physicochemical; settings: 10% ethanol-90% saline; analytical HPLC and radio-TLC
[9] = logPo/w by shake flask method; assay type: physicochemical

Dopamine2, sequence (P14416 whole entry): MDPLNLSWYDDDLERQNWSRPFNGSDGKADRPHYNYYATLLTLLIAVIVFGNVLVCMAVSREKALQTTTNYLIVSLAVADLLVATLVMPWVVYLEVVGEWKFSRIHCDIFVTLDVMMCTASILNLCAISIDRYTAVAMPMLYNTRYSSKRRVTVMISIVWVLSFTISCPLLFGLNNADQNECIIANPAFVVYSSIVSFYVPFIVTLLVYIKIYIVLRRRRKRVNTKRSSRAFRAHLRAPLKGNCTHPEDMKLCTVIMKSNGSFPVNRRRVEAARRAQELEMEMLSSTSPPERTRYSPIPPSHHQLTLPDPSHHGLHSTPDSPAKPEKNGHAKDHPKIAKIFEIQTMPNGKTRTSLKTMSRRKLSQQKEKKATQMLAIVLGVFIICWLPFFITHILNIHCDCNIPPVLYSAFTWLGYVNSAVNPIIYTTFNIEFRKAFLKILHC

Ki Dopamine2 [1]: did not show any significant binding
Ki [2]: > 10 µM
Ki Dopamine3 [3]: did not show any significant binding
less affinity for α1A AR in comparison to 5-HT1AR [4]: 45 fold
Structure (SMILES): COc1ccccc1N1CCN(CCCCn2ncc(=O)n(C)c2=O)CC1 [CUMI-101]

selectivity to 5-HT1A over 5-HT7 [5]: 172 fold
Structure (SMILES): Cn1c(=O)cnn(CCCCN2CCN(c3ccccc3OCCF)CC2)c1=O [FECUMI-101, 2-(4-(4-(2-(2-fluoroethoxy)phenyl)piperazin-1-yl)butyl)-4-methyl-1,2,4-triazine-3,5(2H,4H)-dione]

Structure (SMILES): Cn1c(=O)cnn(CCCCN2CCN(c3ccccc3O[11CH3])CC2)c1=O [[^11C]CUMI-101]
lower BPF in comparison with [11C]WAY-100635 scans [6]: ~ 50%

BBB penetration ([7]; anesthetized baboon, 111 ± 18 MBq i.v.): penetrates the BBB
in vivo radio[18F]defluorination (skull image) ([7]; baboon PET): No skull image
Stability of radioproduct in formulation, no significant de[18F]fluorination [8]: up to 4 h
logPo/w [9]: 1.2
Structure (SMILES): Cn1c(=O)cnn(CCCCN2CCN(c3ccccc3OCC[18F])CC2)c1=O [[^18F]FECUMI-101, [18F]2-(4-(4-(2-(2-fluoroethoxy)phenyl)piperazin-1-yl)butyl)-4-methyl-1,2,4-triazine-3,5(2H,4H)-dione]
